Measurements published in ChEMBL document CHEMBL5252538, “β-Lactam analogues of combretastatin A-4 prevent metabolic inactivation by glucuronidation in chemoresistant HT-29 colon cancer cells” (Eur J Med Chem, 2017).
Active and inactive are the calls of the source. No cut-off for these calls is given here.

Assays:
HT-29 [1] = experiment: Induction of cell cycle arrest in human HT-29 cells assessed as accumulation of cells at G2/M phase at 0.5 uM incubated for 72 hrs by RNase/PI staining based flow cytometry analysis relative to control; type: functional
Outline: (§1)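 HT-29 treated with vehicle (0.1% ethanol v/v) or compound at 0.5 µM for 24, 48 and 72 h. Adherent plus detached cells collected, fixed overnight in ice-cold 70% ethanol at −20 °C, stained with PI (50 µg/mL) plus RNase A (50 µg/mL) 30 min at 37 °C. 10,000 cells analysed by flow cytometry at 488 nm; sub-G1, G0/G1, G2/M gated on DNA content; mean of three experiments.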

[2] = molecular target: T1, Tubulin beta (Homo sapiens) (UniProt P68371+Q9H4B7+Q13509+P04350+Q3ZCM7+P07437+Q13885+Q9BVA1+Q9BUF5+A6NNZ2); experiment: Binding affinity to colchicine binding site of beta-tubulin in human HT-29 cells assessed as inhibition of beta-tubulin-EBI adduct formation at 10 uM pretreated for 2 hrs followed by EBI addition and measured after 1.5 hrs by Western blot analysis; type: cell-based; conditions: time 3.5 hrs
Outline: (§2)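 Cells seeded at 5 × 10⁴/well, grown overnight, treated with vehicle (0.1% ethanol v/v) or compound (10 µM) for 2 h, then EBI (100 µM) added for 1.5 h. Cells washed with ice-cold PBS, lysed in Laemmli buffer, run on SDS-PAGE, blotted and probed for β-tubulin to detect the faster-migrating β-tubulin–EBI adduct; GAPDH reprobe for loading; three independent experiments.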

HL-60 [3] = experiment: Antiproliferative activity against human HL-60 cells assessed as inhibition of cell growth incubated for 72 hrs by SRB assay; type: functional
[4] = system: Panel NCI-60 (60 carcinoma cell lines); experiment: Antiproliferative activity against human panel NCI-60 (60 carcinoma cell lines) incubated for 72 hrs by SRB assay; type: functional; conditions: read-out: LC50 (the source's name)
HT-29 [5] = experiment: Induction of apoptosis in human HT-29 cells assessed as increase in PARP cleavage at 0.1 uM incubated for 48 hrs by Western blot analysis; type: functional, cell-based
Outline: (§3)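 HT-29 seeded at 1 × 10⁵ cells per T25 flask; left untreated, given vehicle (0.1% EtOH v/v) or compound at 0.1 or 1 µM for 48 h. Whole-cell lysates in RIPA with protease/phosphatase inhibitors, equal protein (BCA) on 12% SDS-PAGE, PVDF; probed for Mcl-1, PARP, Bax (1:1000), HRP secondary, ECL detection, GAPDH loading control; three independent occasions.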

HL-60 [6] = experiment: Antiproliferative activity against […] human HL-60 cells assessed as inhibition of cell growth incubated for 72 hrs by alamar blue assay; type: functional, cell-based; conditions: HL-60, 72 h
Outline: (§4)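 Cells seeded 24 h before treatment (HL-60 4 × 10⁴, MCF-7 5 × 10³ per well), then given medium, vehicle (1% ethanol v/v) or serial dilutions (eight concentrations) for 72 h. Alamar Blue (10% v/v) added for 3–5 h at 37 °C in the dark, fluorescence read at ex 530/em 590 nm. Viability expressed relative to vehicle (100%), IC50 from dose–response curves; three experiments in triplicate.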

MCF7 [7] = experiment: Induction of cell cycle arrest in human MCF7 cells assessed as accumulation of cells at G2/M phase at 0.5 uM incubated for 24 hrs by RNase/PI staining based flow cytometry analysis (reference value: 24%); type: functional
MCF7 [8] = experiment: Antiproliferative activity against human MCF7 cells assessed as inhibition of cell growth incubated for 72 hrs by SRB assay; type: functional
HT-29 [9] = experiment: Induction of cell cycle arrest in human HT-29 cells assessed as reduction in cells in S phase at 0.5 uM incubated for 72 hrs by RNase/PI staining based flow cytometry analysis; type: functional; outline: as §1
[10] = Stability in phosphate buffer at pH 4 assessed as half life at 30 ug/ml measured for 24 hrs by analytical HPLC analysis; type: physicochemical; conditions: dose 30 µg/ml
[11] = system: Panel NCI-60 (60 carcinoma cell lines); experiment: Antiproliferative activity against human panel NCI-60 (60 carcinoma cell lines) assessed as inhibition of cell growth at 10 uM incubated for 72 hrs by SRB assay; type: functional, cell-based
HT-29 [12] = experiment: Antiproliferative activity against human HT-29 cells assessed as inhibition of cell growth incubated for 72 hrs by SRB assay; type: functional
Outline: (§5)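 HT-29 (DMEM Glutamax, 10% FBS) seeded at 1 × 10⁴ cells/well, treated after 24 h with vehicle (1% ethanol v/v) or serial dilutions (eight concentrations) for 72 h; viability measured by sulforhodamine B protocol. Percent viability relative to vehicle control, IC50 from dose–response curves; mean of three experiments in triplicate.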

[13] = molecular target: T1, Tubulin beta (Homo sapiens); experiment: Binding affinity to colchicine binding site of beta-tubulin in human MCF7 cells assessed as inhibition of beta-tubulin-EBI adduct formation at 10 uM pretreated for 2 hrs followed by EBI addition and measured after 1.5 hrs by Western blot analysis; type: cell-based; conditions: time 3.5 hrs; outline: as §2
Tubulin (Homo sapiens) [14] = molecular target: T2, Tubulin (Homo sapiens) (UniProt P68371+Q9H4B7+P0DPH7+P68366+Q13509+Q71U36+P04350+Q3ZCM7+P07437+P68363+Q9BQE3+Q6PEY2+Q13885+Q9BVA1+Q9BUF5); experiment: Induction of microtubule disruption in human HT-29 cells assessed as appearance of multiple micronucleus at 0.5 uM incubated for 16 hrs by immunofluorescence based confocal microscopic analysis; type: cell-based
Outline: (§6)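 Fixed in 4% paraformaldehyde, permeabilised in 0.5% Triton X-100, blocked in 5% BSA, stained with anti-α-tubulin-FITC (DM1A, 1:100, 2 h) and Alexa Fluor 488, DAPI counterstain; confocal imaging, three occasions.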

HT-29 [15] = experiment: Induction of apoptosis in human HT-29 cells assessed as upregulation of Bax protein expression at 0.1 to 1 uM incubated for 48 hrs by Western blot analysis; type: functional, cell-based; conditions: dose 0.1-1 µM; outline: as §3
HT-29 [16] = experiment: Induction of apoptosis in human HT-29 cells assessed as decrease in Mcl-1 protein expression at 0.1 to 1 uM incubated for 48 hrs by Western blot analysis; type: functional, cell-based; conditions: dose 0.1-1 µM; outline: as §3
HT-29 [17] = experiment: Induction of cell cycle arrest in human HT-29 cells assessed as accumulation of cells in sub-G1 phase at 0.5 uM incubated for 72 hrs by RNase/PI staining based flow cytometry analysis (reference value: 6%); type: functional; outline: as §1
Tubulin (Homo sapiens) [18] = molecular target: T2, Tubulin (Homo sapiens); experiment: Induction of microtubule disruption in human HT-29 cells assessed as complete loss of microtubule structure at 0.5 uM incubated for 16 hrs by immunofluorescence based confocal microscopic analysis; type: cell-based; outline: as §6
Tubulin (Homo sapiens) [19] = molecular target: T2, Tubulin (Homo sapiens); experiment: Induction of microtubule disruption in human MCF7 cells assessed as shrunken spindle shaped microtubule formation at 0.5 uM incubated for 16 hrs by immunofluorescence based confocal microscopic analysis; type: cell-based
Outline: (§7)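 MCF-7 seeded at 1 × 10⁵ cells/mL on chamber slides, treated 16 h with vehicle (1% ethanol v/v), CA-4 (0.1 µM) or compounds (0.5 µM). Paraformaldehyde fixation (4%, 20 min), Triton X-100 permeabilisation, BSA block, anti-α-tubulin-FITC (DM1A) plus Alexa Fluor 488, DAPI mounting; confocal imaging with identical settings per experiment; three independent occasions.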

[20] = Stability in phosphate buffer at pH 9 assessed as half life at 30 ug/ml measured for 24 hrs by analytical HPLC analysis; type: physicochemical; conditions: dose 30 µg/ml
Tubulin (Homo sapiens) [21] = molecular target: T2, Tubulin (Homo sapiens); experiment: Induction of microtubule disruption in human MCF7 cells assessed as inhibition of microtubule formation at 0.5 uM incubated for 16 hrs by immunofluorescence based confocal microscopic analysis; type: cell-based; outline: as §7
MCF7 [22] = experiment: Antiproliferative activity against […] human MCF7 cells assessed as inhibition of cell growth incubated for 72 hrs by alamar blue assay; type: functional, cell-based; conditions: MCF7, 72 h; outline: as §4
[23] = Stability in phosphate buffer at pH 7.4 assessed as half life at 30 ug/ml measured for 24 hrs by analytical HPLC analysis; type: physicochemical; conditions: dose 30 µg/ml
HT-29 [24] = experiment: Antiproliferative activity against combretastatin A-4 resistant human HT-29 cells assessed as inhibition of cell growth incubated for 72 hrs by SRB assay; type: functional, cell-based; conditions: HT-29, 72 h; outline: as §5
MCF7 [25] = experiment: Induction of cell cycle arrest in human MCF7 cells assessed as accumulation of cells at sub-G1 phase at 0.5 uM incubated for 72 hrs by RNase/PI staining based flow cytometry analysis (reference value: 4%); type: functional
Tubulin (Bos taurus) = Tubulin (Bos taurus) (UniProt Q6B856+Q862L2+Q862F3); experiment: Inhibition of bovine tubulin polymerisation assessed as fold reduction in Vmax at 10 uM measured every 30 secs for 30 mins by spectrophotometric method relative to control; type: protein assay
HT-29 [26] = experiment: Induction of cell cycle arrest in human HT-29 cells assessed as reduction in cells in G0 phase at 0.5 uM incubated for 72 hrs by RNase/PI staining based flow cytometry analysis; type: functional; outline: as §1
Tubulin (Homo sapiens) [27] = molecular target: T2, Tubulin (Homo sapiens); experiment: Induction of microtubule disruption in human MCF7 cells assessed as depolymerization of microtubules at 0.5 uM incubated for 16 hrs by immunofluorescence based confocal microscopic analysis; type: cell-based; outline: as §7

SMILES | GI50 (HL-60 [3]) [nM] | CC50 [4] [nM] | Activity (HT-29 [5]) | IC50 (HL-60 [6]) [nM] | Activity (MCF7 [7]) [%] | GI50 (MCF7 [8]) [nM] | half-life at 30 ug/ml [10] [h] | inhibition [11] | GI50 (HT-29 [12]) [nM] | Activity (HT-29 [15]) | Activity (HT-29 [16]) | Activity (Tubulin (Homo sapiens) [19]) | half-life at 30 ug/ml [20] [h] | Activity (Tubulin (Homo sapiens) [21]) | IC50 (MCF7 [22]) [nM] | half-life at 30 ug/ml [23] [h] | IC50 (HT-29 [24]) [nM] | Activity (MCF7 [25]) [%] | fold change (FC) (Tubulin (Bos taurus)) | Activity (Tubulin (Homo sapiens) [27]) | also measured
COc1cc(N2C(=O)C(O)C2c2ccc(SC)cc2)cc(OC)c1OC (racemic) | < 10 | > 100000 | Active | 15 | 70 | < 10 | 16 | Active | < 10 | Active | Active | Active | 16 | Active | 5 | > 24 | 15 | 12 | 3.5 | Active | Activity (HT-29 [1]): 68%; inhibition [2]: Active; Activity (HT-29 [9]): Active; inhibition [13]: Active; Activity (Tubulin (Homo sapiens) [14]): Active; Activity (HT-29 [17]): 15%; Activity (Tubulin (Homo sapiens) [18]): Active; Activity (HT-29 [26]): Active
COc1cc(N2C(=O)C(c3ccccc3)C2c2ccc(SC)cc2)cc(OC)c1OC (racemic) | 23 | > 100000 | Active | 59 | 65 | 35 | 10 | Active | 32 | Active | Active | Active | 8 | Active | 65 | 15 | 56 | 11 | 3.4 | Active | –
